pIC50: −log10 of the molar value.
How the values were obtained:
[1] = system: MCF7; experiment: Cytotoxicity against human MCF7 cells assessed as cell surviving fraction at 100 uM after 48 hrs by SRB assay; type: functional
Procedure, shortened: (§1)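 MCF7 cells were seeded at 10⁴ cells/well and allowed to attach for 24 h. Compounds in DMSO were added at 10, 25, 50 and 100 µM, in triplicate wells, for 48 h at 37 °C under 5% CO₂. Cells were fixed and stained 30 min with 0.4% SRB in 1% acetic acid, and dye was recovered in Tris-EDTA for absorbance. IC50 came from the surviving-fraction curve; values are means of three experiments ± SE.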

[2] = system: MCF7; experiment: Cytotoxicity against human MCF7 cells assessed as cell surviving fraction at 25 uM after 48 hrs by SRB assay; type: functional; procedure, shortened: as §1
[3] = system: MCF7; experiment: Cytotoxicity against human MCF7 cells assessed as cell surviving fraction at 50 uM after 48 hrs by SRB assay; type: functional; procedure, shortened: as §1
[4] = system: MCF7; experiment: Cytotoxicity against human MCF7 cells after 48 hrs by SRB assay; type: functional, cell-based; settings: for pIC50: Homo sapiens, MCF7, 48 h, read-out: IC50; procedure, shortened: as §1
[5] = system: MCF7; experiment: Cytotoxicity against human MCF7 cells assessed as cell surviving fraction at 10 uM after 48 hrs by SRB assay; type: functional; procedure, shortened: as §1

Structure (SMILES)	Activity [1]	Activity [2]	Activity [3]	pIC50 [4]	Activity [5]	IC50 ([4]; mcf7)
CCOC(=O)c1c(-c2ccc(N(C)C)cc2)c(C#N)c(=O)n(/N=C(\C)c2ccc(S(=O)(=O)N3CCCCC3)cc2)c1N	0.407	0.745	0.557	4.46	0.861	–
CCOC(=O)c1c(-c2ccc(O)cc2)c(C#N)c(=O)n(/N=C(\C)c2ccc(S(=O)(=O)N3CCCCC3)cc2)c1N	0.641	0.647	0.681	4.59	0.925	–
CCOC(=O)c1c(-c2ccc(O)c(OC)c2)c(C#N)c(=O)n(/N=C(\C)c2ccc(S(=O)(=O)N3CCCCC3)cc2)c1N	0.478	0.694	0.621	4.41	0.921	–
C/C(=N\n1c(N)cc(N)c(C#N)c1=O)c1ccc(S(=O)(=O)N2CCCCC2)cc1	0.394	0.298	0.416	4.44	0.371	–
CCOC(=O)c1c(-c2ccc(OC)cc2)c(C#N)c(=O)n(/N=C(\C)c2ccc(S(=O)(=O)N3CCCCC3)cc2)c1N	0.375	0.657	0.452	4.29	0.972	–
COc1cccc2c1C(=O)c1c(O)c3c(c(O)c1C2=O)C[C@@](O)(C(=O)CO)C[C@@H]3O[C@H]1C[C@H](N)[C@H](O)[C@H](C)O1 [DOXORUBICIN]	0.494	–	0.461	4.49	0.721	–
C/C(=N\NC(=O)c1sc2c(c1N)CCCC2)c1ccc(S(=O)(=O)N2CCCCC2)cc1	0.558	0.994	0.621	4.06	0.971	–
C/C(=N\NC(=O)c1sc2c(c1N)CCC2)c1ccc(S(=O)(=O)N2CCCCC2)cc1	0.375	0.857	0.552	4.12	0.942	–
CCOC(=O)c1c(-c2ccc(C)cc2)c(C#N)c(=O)n(/N=C(\C)c2ccc(S(=O)(=O)N3CCCCC3)cc2)c1N	0.581	0.677	0.652	4.42	0.911	–
C/C(=N\n1c(O)cc(N)c(C#N)c1=O)c1ccc(S(=O)(=O)N2CCCCC2)cc1	0.437	0.54	0.433	4.13	0.748	–
C/C(=N\NC(=O)c1sc(=S)n(-c2ccccc2)c1N)c1ccc(S(=O)(=O)N2CCCCC2)cc1	0.407	0.745	0.557	4.22	0.861	–
C/C(=N\NC(=O)c1sc(N)c(C#N)c1N)c1ccc(S(=O)(=O)N2CCCCC2)cc1	0.406	0.507	0.451	4.31	0.588	–
CCOC(=O)c1c(-c2ccc(Cl)cc2)c(C#N)c(=O)n(/N=C(\C)c2ccc(S(=O)(=O)N3CCCCC3)cc2)c1N	0.553	0.723	0.622	4.69	0.818	–
CCOC(=O)c1c(N)sc(C(=O)N/N=C(\C)c2ccc(S(=O)(=O)N3CCCCC3)cc2)c1N	0.841	0.947	0.981	–	1.925	Not Active
C/C(=N\NC(=O)CC#N)c1ccc(S(=O)(=O)N2CCCCC2)cc1	0.511	0.666	0.44	4.35	0.944	–

Reference: ChEMBL document CHEMBL1649367, “Anti-breast cancer activity of some novel 1,2-dihydropyridine, thiophene and thiazole derivatives” (Eur J Med Chem, 2011)
